Active and inactive are the calls of the source. No cut-off for these calls is given here.
Tests used:
[1] = molecular target: Cysteinyl leukotriene receptor (Cavia porcellus); assay: Inhibition of LTD4-induced contraction in guinea pig ileum
Cavia porcellus [2] = organism: Cavia porcellus; assay: Inhibition of LTD4-induced contraction in guinea pig ileum. Not active at highest concentration tested, 1 x 10 E-5 M; assay type: functional
In short: (§1)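 Isolated guinea pig ileum contracted with a submaximal concentration of LTD4. Two, three or four antagonist concentrations were tested on a single ileum. […] Alternatively, pKB was taken as -log of the antagonist concentration producing a twofold rightward shift of the LTD4 concentration-response curve.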

Cavia porcellus [3] = organism: Cavia porcellus; assay: Antagonist activity was evaluated against LTD4-induced contraction in guinea pig ileum; assay type: functional; conditions: read-out: pA2 (converted)
In short: as §1

Cavia porcellus [4] = organism: Cavia porcellus; assay: Inhibition of LTD4-induced contraction in guinea pig ileum. Not active at highest concentration tested, 3 x 10 E-6 M; assay type: functional
In short: as §1

| SMILES | -Log IC50 [1] | further results |
| --- | --- | --- |
| CCc1c(COc2ccc(-c3nn[nH]n3)cc2)ccc(C(C)=O)c1O | 7.9 | – |
| CCCc1c(COc2ccccc2Cc2nnn[nH]2)ccc(C(C)=O)c1O | 6.2 | – |
| CCCc1c(COc2ccc(Cc3nnn[nH]3)cc2)ccc(C(C)=O)c1O [LY-163443] | 8 | – |
| CCCc1c(COc2ccc(CCCc3nnn[nH]3)cc2)ccc(C(C)=O)c1O | 7.3 | – |
| CCCc1c(COc2ccc(Cc3nnnn3C)cc2)ccc(C(C)=O)c1O | – | -Log IC50 (Cavia porcellus [2]): inactive |
| CCCc1c(OCc2ccc(-c3nn[nH]n3)cc2)ccc(C(C)=O)c1O | 7 | – |
| CCCc1c(CSCc2ccc(-c3nn[nH]n3)cc2)ccc(C(C)=O)c1O | 6.5 | – |
| CCCc1c(OCCCCc2nnn[nH]2)ccc(C(C)=O)c1O [TOMELUKAST] | – | Kb (Cavia porcellus [3]): 63.1 nM |
| CCCc1c(COCCOc2ccc(Cc3nnn[nH]3)cc2)ccc(C(C)=O)c1O | 7 | – |
| CCCc1c(COc2ccc(Cc3nnn[nH]3)cc2)ccc(C(C)=O)c1OC | 6.3 | – |
| CCCc1c(CNc2ccc(Cc3nnn[nH]3)cc2)ccc(C(C)=O)c1O | 7.5 | – |
| CCCc1c(COCCOc2ccc(-c3nn[nH]n3)cc2)ccc(C(C)=O)c1O | 7.3 | – |
| CCCc1c(COc2cccc(OCc3nn[nH]n3)c2)ccc(C(C)=O)c1O | 8 | – |
| CCCc1c(COc2ccc(-c3nn[nH]n3)cc2)ccc(C=O)c1O | 6.4 | – |
| CCCCc1c(COc2ccc(-c3nn[nH]n3)cc2)ccc(C(C)=O)c1O | 7.9 | – |
| CCCc1c(COc2ccc(Cc3nnn[nH]3)cc2)ccc(/C(C)=N\O)c1O | 5.8 | – |

| SMILES | -Log IC50 [1] | further results |
| --- | --- | --- |
| CC(=O)c1ccc(COc2ccc(Cc3nnn[nH]3)cc2)cc1O | – | -Log IC50 (Cavia porcellus [4]): inactive |
| CCCc1c(COc2ccc(Cc3nnn[nH]3)cc2)ccc(C(=O)CC)c1O | 7 | – |
| CC(=O)c1ccc(COc2ccc(Cc3nnn[nH]3)cc2)c(CC(C)C)c1O | 7.7 | – |
| CCCc1c(COc2cccc(Cc3nnn[nH]3)c2)ccc(C(C)=O)c1O | 7 | – |
| CCCc1c(COc2ccc(-c3nn[nH]n3)cc2)ccc(C(C)=O)c1O | 8 | – |
| CCCc1c(COc2ccc(Cc3nnn(C)n3)cc2)ccc(C(C)=O)c1O | 6.2 | – |
| CCCc1c(COc2ccc(C(C)c3nnn[nH]3)cc2)ccc(C(C)=O)c1O (stereo unspecified) | 7.9 | – |
| CCCc1c(COc2ccc(OCc3nn[nH]n3)cc2)ccc(C(C)=O)c1O | 7.8 | – |
| CCCc1c(COc2ccc(CCc3nnn[nH]3)cc2)ccc(C(C)=O)c1O | 8.1 | – |
| CCCc1c(CSc2ccc(-c3nn[nH]n3)cc2)ccc(C(C)=O)c1O | 7.7 | – |
| CCCc1c(COc2ccc(-c3nn[nH]n3)cc2)ccc(C(=O)c2ccccc2)c1O | – | -Log IC50 (Cavia porcellus [2]): inactive |
| CCCc1c(COc2ccc(/C=C/c3nn[nH]n3)cc2)ccc(C(C)=O)c1O | 7.4 | – |
| CCc1c(COc2ccc(Cc3nnn[nH]3)cc2)ccc(C(C)=O)c1O | 7.9 | – |
| CC(=O)c1ccc(COc2ccc(-c3nn[nH]n3)cc2)c(C)c1O | 7 | – |
| CCCCc1c(COc2ccc(Cc3nnn[nH]3)cc2)ccc(C(C)=O)c1O | 7.8 | – |
